Laboratory results reported in paper PMC6130797 (ACS Omega, 2018).
Values joined by “and” are separate entries in the source; they are usually repeats but may differ in a detail not shown here. Identical values can stand only once. “Also recorded” adds a separate entry of the source. Like-named read-outs stand apart in the source and are kept apart here.

Columns and labels:
hH2R [1] = molecular target: T1, hH2R (Homo sapiens, UniProt P25021); test: [35S]GTPγS binding assay, Sf9 cell membranes; type: biochemical
T1 sequence (P25021 whole entry): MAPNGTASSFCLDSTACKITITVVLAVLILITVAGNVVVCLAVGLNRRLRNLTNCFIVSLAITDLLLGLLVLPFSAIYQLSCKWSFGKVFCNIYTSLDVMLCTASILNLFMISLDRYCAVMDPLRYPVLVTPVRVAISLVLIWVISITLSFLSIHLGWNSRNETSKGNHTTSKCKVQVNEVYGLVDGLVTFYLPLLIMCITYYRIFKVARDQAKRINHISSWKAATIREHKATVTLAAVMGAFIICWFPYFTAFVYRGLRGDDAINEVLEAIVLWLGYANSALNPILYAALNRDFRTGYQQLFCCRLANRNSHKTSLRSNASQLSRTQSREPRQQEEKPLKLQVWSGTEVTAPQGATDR
T1 sequence (P63092 1-380 isoform P63092-2 partner): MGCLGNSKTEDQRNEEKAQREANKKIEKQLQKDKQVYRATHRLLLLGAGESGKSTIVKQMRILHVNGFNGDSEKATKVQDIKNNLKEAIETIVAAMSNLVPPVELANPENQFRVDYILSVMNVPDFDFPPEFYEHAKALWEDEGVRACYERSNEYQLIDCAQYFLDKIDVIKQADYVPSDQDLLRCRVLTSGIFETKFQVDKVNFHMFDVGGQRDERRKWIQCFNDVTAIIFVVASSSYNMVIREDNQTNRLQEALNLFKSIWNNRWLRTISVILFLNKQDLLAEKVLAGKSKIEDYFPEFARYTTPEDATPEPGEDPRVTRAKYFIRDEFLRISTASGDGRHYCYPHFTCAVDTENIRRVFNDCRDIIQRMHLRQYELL

hH4R [2] = molecular target: T2, hH4R (Homo sapiens, UniProt Q9H3N8); test: [35S]GTPγS binding assay, Sf9 cell membranes; type: biochemical
gpH2R [3] = molecular target: T3, gpH2R (Cavia porcellus, UniProt P47747); test: biochemical; type: biochemical, guinea pig
Target sequence in this assay (P47747 whole entry): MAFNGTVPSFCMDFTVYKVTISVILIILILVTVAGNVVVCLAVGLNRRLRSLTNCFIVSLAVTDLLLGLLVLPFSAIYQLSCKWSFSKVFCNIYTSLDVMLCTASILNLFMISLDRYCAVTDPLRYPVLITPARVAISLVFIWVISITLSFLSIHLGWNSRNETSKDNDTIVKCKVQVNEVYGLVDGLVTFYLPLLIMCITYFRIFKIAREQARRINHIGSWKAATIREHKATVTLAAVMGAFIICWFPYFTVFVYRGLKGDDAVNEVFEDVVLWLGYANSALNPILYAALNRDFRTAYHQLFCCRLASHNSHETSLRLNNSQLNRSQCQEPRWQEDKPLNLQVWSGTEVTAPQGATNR
Target sequence in this assay (P63092 1-380 isoform P63092-2 partner): as the sequence (P63092 1-380 isoform P63092-2 partner) above

rH2R = rH2R (Rattus norvegicus, UniProt P25102); test: [35S]GTPγS binding assay, Sf9 cell membranes; type: biochemical
rH2R, sequence (P25102 whole entry): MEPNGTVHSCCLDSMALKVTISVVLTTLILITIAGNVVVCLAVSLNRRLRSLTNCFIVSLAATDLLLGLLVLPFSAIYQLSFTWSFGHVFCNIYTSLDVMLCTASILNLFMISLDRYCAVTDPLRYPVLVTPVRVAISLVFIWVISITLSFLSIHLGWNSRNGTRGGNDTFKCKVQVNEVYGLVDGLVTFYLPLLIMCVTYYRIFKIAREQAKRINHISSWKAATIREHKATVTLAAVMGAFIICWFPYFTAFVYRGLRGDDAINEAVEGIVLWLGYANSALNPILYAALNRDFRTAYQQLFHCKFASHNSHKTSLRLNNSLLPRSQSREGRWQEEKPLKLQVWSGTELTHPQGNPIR
rH2R, sequence (P63092 1-380 isoform P63092-2 partner): as the sequence (P63092 1-380 isoform P63092-2 partner) above

gpH2R [4] = molecular target: T3, gpH2R; set-up: species or system guinea pig
Target sequence in this assay (P47747 whole entry): as the sequence (P47747 whole entry) above

hH1R = hH1R (Homo sapiens, UniProt P35367); test: biochemical; type: binding
hH1R, sequence (P35367 whole entry): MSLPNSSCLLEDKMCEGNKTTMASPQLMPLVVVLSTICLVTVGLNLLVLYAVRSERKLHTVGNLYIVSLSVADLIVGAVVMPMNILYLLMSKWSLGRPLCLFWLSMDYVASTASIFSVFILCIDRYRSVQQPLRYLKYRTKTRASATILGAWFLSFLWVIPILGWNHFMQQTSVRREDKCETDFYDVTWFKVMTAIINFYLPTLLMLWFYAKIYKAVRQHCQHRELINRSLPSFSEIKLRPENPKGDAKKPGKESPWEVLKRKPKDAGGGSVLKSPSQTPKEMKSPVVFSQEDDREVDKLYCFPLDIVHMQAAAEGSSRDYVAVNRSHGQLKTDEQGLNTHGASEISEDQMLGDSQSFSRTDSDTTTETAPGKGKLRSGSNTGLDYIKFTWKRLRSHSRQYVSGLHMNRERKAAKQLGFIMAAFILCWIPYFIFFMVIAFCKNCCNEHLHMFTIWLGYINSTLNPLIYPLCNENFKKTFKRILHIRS

hH2R [5] = molecular target: T1, hH2R; type: binding; conditions: for difference in pKi (H2R) over pKi (H1,3,4R): hH2R selectivity from radioligand binding
hH3R [6] = molecular target: T4, hH3R (Homo sapiens, UniProt Q9Y5N1); test: Radioligand competition binding with [3H]Nα-methylhistamine, Sf9 cell membranes
T4 sequence (Q9Y5N1 whole entry): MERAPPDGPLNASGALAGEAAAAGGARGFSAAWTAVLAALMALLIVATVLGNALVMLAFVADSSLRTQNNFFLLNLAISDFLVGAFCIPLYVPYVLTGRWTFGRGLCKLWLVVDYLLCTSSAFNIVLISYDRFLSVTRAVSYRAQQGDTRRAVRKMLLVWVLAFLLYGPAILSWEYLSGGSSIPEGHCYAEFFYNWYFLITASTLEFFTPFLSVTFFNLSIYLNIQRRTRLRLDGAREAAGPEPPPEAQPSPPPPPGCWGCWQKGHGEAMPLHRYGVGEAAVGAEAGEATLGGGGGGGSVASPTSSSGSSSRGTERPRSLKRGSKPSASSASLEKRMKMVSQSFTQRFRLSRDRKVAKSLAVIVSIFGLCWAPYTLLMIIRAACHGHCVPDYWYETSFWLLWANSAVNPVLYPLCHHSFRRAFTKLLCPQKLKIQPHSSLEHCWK

hH4R [7] = molecular target: T2, hH4R; test: Radioligand competition binding with [3H]histamine, Sf9 cell membranes
hH3R [8] = molecular target: T4, hH3R; test: [35S]GTPγS binding assay, Sf9 cell membranes; type: biochemical
gpH1R = gpH1R (Cavia porcellus, UniProt P31389); test: Histamine H1 receptor assay on isolated guinea pig ileum
gpH1R, sequence (P31389 whole entry): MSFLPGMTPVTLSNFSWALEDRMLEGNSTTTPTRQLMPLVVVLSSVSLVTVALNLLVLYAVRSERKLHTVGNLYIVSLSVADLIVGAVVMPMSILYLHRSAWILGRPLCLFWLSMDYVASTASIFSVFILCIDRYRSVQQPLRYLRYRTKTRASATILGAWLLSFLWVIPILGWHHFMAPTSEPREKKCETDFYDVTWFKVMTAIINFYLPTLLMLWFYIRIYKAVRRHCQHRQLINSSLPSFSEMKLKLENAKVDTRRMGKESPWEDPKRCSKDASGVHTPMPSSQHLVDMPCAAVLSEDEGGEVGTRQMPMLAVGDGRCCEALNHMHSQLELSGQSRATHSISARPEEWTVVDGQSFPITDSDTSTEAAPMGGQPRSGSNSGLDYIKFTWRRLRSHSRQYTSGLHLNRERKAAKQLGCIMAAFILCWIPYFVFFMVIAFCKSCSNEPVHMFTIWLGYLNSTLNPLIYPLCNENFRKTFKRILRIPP

[9] = Chemical stability in binding buffer, RP-HPLC analysis; type: physicochemical; conditions: binding buffer pH 7.4, 100 μM, room temperature, 12 months
Outline: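 Test compounds (dimeric bisalkylguanidines) were held at 100 μM in binding buffer (12.5 mM MgCl2, 1 mM EDTA, 75 mM Tris/HCl, pH 7.4) at room temperature for 12 months.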

[10] = maximal response relative to histamine (Emax = 1.00)
[11] = hH2R pKi, [3H]tiotidine (Kd […], c = 10 nM), mean ± SEM
[12] = hH3R pKi, [3H]Nα-methylhistamine (Kd 8.6 nM, c = 3 nM), mean ± SEM

Compound	EC50 (rH2R) [nM]	Ki (hH1R; hH1R pKi) [nM]	Ki (hH2R [5]; [11]) [nM]	Ki (hH3R [6]; [12]) [nM]	Ki (hH4R [7]; hH4R pKi) [nM]	EC50 (hH2R [1]) [nM]	hH2R Emax (hH2R [1])	Kb (hH3R [8]) [nM]	hH3R Emax (hH3R [8])	Kb (hH4R [2]) [nM]	hH4R Emax (hH4R [2])	EC50 (gpH2R [3]) [nM]	gpH2R Emax (gpH2R [3])	rH2R Emax (rH2R)	Kb (gpH1R) [nM]	EC50 (gpH2R [4]) [nM]	gpH2R Emax (gpH2R [4])	difference in pKi (H2R) over pKi (H1,3,4R) (hH2R [5])	other results
NCCc1c[nH]cn1 [Compound 1, histamine, reference compound]	1070																		hH2R Emax (hH2R [1]; [10]): 1.00; hH4R Emax (hH4R [2]; [10]): 1.00; gpH2R Emax (gpH2R [3]; [10]): 1.00; rH2R Emax (rH2R; [10]): 1.00; gpH2R Emax (gpH2R [4]; guinea pig right atrium, relative to maximal increase in heart rate induced by histamine (Emax = 1.00)): 1.00
N=C(NCCCCCCCCNC(=N)NCCCc1c[nH]cn1)NCCCc1c[nH]cn1 [Compound 5, 1,1′-(Octane-1,8-diyl)bis{3-[3-(1H-imidazol-4-yl)propyl]guanidine}]	66.1	3160	89.1	30.2	87.1	166	0.50 ± 0.03	135	0	407000	0	25.1	0.95 and 0.95 ± 0.05	0.80 ± 0.01	1700	10.5	0.91 and 0.91 ± 0.05		Ki (hH1R; Ki hH1R, bound stated): > 1000 nM; Ki (hH2R [5]; Ki hH2R, bound stated): < 100 nM; Ki (hH3R [6]; Ki hH3R, bound stated): < 100 nM; Ki (hH4R [7]; Ki hH4R, bound stated): < 100 nM
N=C(NCCCCCCCCCCCCNC(=N)NCCCc1c[nH]cn1)NCCCc1c[nH]cn1 [Compound 57, 1,1′-(Dodecane-1,12-diyl)bis{3-[3-(1H-imidazol-4-yl)propyl]guanidine}]	24.5	355	38.9	16.2	20	53.7	0.52 ± 0.03	46.8	0	324000	0	29.5	0.89 ± 0.07	0.80 and 0.80 ± 0.03	123	7.76	0.63 and 0.63 ± 0.03		gpH1R pA2 (gpH1R; guinea pig ileum, antagonism of histamine-induced contraction): 6.91; chemical stability [9]: excellent chemical stabilities; also recorded: no decomposition
Cc1nc(N)sc1CCCNC(=N)NCCCCCCCCNC(=N)NCCCc1sc(N)nc1C [Compound 58, 1,1′-(Octane-1,8-diyl)bis{3-[3-(2-amino-4-methylthiazol-5-yl)propyl]guanidine}]	148	> 3160	46.8			245	0.33 ± 0.03		0		0	52.5	0.97 ± 0.06	0.70 ± 0.04			0.78 ± 0.01	at least 1.5 log units	Ki (hH1R; Ki hH1R, bound stated): > 1000 nM; Ki (hH2R [5]; Ki hH2R, bound stated): < 100 nM; Ki (hH3R [6]; Ki hH3R, bound stated): > 1000 nM; Ki (hH4R [7]; Ki hH4R, bound stated): > 1000 nM; chemical stability [9]: excellent chemical stabilities; also recorded: no decomposition
Cc1nc(N)sc1CCCNC(=N)NCCCCCCCCNC(=N)NCCCc1cnc(N)s1 [Compound 63, 1-[3-(2-Amino-4-methylthiazol-5-yl)propyl]-3-{8-[3-(3-(2-aminothiazol-5-yl)propyl)guanidino]octyl}guanidine]	141	> 3160	123	3980	7240	251	0.47 ± 0.03	21400	0	186000	0	46.8	1.02 and 1.02 ± 0.04	0.87 ± 0.02	1000	2.75	0.88 ± 0.03	at least 1.5 log units	Emax (gpH2R [4]): 88%; potency relative to histamine (gpH2R [4]; gpH2R, atrium): 250 times
CCCCCCCCNC(=N)NCCCc1c[nH]cn1 [Compound 136]		> 3160	110	107	126	138	0.48 ± 0.02		–0.53 ± 0.03	209000	0				794	195	1.13 ± 0.07		EC50 (hH3R [8]): 28.8 nM; quality of action at hH3R (hH3R [8]; [35S]GTPγS binding assay): inverse agonistic activity
CCCCCCCCCCCCNC(=N)NCCCc1sc(N)nc1C [Compound 139]		> 3160	468	2040	5620	6920		4270	0		–0.97 ± 0.01				437	269	0.60 ± 0.02		EC50 (hH4R [2]): 13800 nM; quality of action at hH4R (hH4R [2]; [35S]GTPγS binding assay): inverse agonistic activity

More lines, main results first:

EC50 (rH2R) [nM]	Ki (hH1R; hH1R pKi) [nM]	Ki (hH2R [5]; [11]) [nM]	Ki (hH3R [6]; [12]) [nM]	Ki (hH4R [7]; hH4R pKi) [nM]	EC50 (hH2R [1]) [nM]	hH2R Emax (hH2R [1])	Kb (hH3R [8]) [nM]	hH3R Emax (hH3R [8])	Kb (hH4R [2]) [nM]	hH4R Emax (hH4R [2])	EC50 (gpH2R [3]) [nM]	gpH2R Emax (gpH2R [3])	rH2R Emax (rH2R)	Kb (gpH1R) [nM]	EC50 (gpH2R [4]) [nM]	gpH2R Emax (gpH2R [4])	difference in pKi (H2R) over pKi (H1,3,4R) (hH2R [5])	Compound	other results
	> 10000	234	11000	52500	295	0.40 ± 0.05	89100	0	263000	0				832	20.4	0.94 ± 0.03	at least 1.5 log units	N=C(NCCCCCCCCNC(=N)NCCCc1cnc(N)s1)NCCCc1cnc(N)s1 [Compound 59]	
	> 1000	117	32.4	74.1	589	0.54 ± 0.05	66.1	0	204000	0				1410	10.2	0.91 ± 0.03		Cc1nc(N)sc1CCCNC(=N)NCCCCCCCCNC(=N)NCCCc1c[nH]cn1 [Compound 61]	
	> 1000	53.7	37.2	107	309	0.45 ± 0.04	81.3	0	372000	0				977	5.62	1.02 ± 0.06		N=C(NCCCCCCCCNC(=N)NCCCc1cnc(N)s1)NCCCc1c[nH]cn1 [Compound 62]	
